Only some compounds are listed: those with a hit (about 2.8% of all), similar ones and a draw of the others.
UBC13 inh – blocks human UBC13 polyubiquitin chain formation | AID 485273 | inhibition, % at 20 µM | TR-FRET | P61088 | hit rate 0.47% among 330,000; in the data active means inhibition above about 45%, passing the limit was not always enough
p-CIP stab down – p/CIP protein destabilization; hit rate 0.01% among 290,000; F442A p/CIP-EGFP cells, EGFP fluorescence, 16 h; Q05BA5; decrease of EGFP signal, % at 10 µM; AID 1984;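 active means EGFP signal decrease of at least 30% at 10 µM or well 3 SD below plate mean, unless failing retest; inactive means the rest, including hits failing retest or dose response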
PP1 counter – counter-screen for PP5 inhibitors: inhibitors of human PP1-alpha; P62136; purified PP1alpha, OMFP fluorescence; inhibition, % at 6.7 µM; hit rate 0.9% among 320,000; AID 2235;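 active means inhibition above the mean inhibition of all tested compounds plus 3 SD, computed separately for each screening campaign, cut at about 15% in these data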
T cruzi inh – blocks replication of Trypanosoma cruzi; T. cruzi beta-gal in NIH3T3, luminescence, 90 h; inhibition, % (no concentration beside the values); AID 1885; hit rate 1.4% among 300,000;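 active means mean inhibition across valid replicates above about 55%, limit read from the data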;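 further: signal also drops with host cell toxicity which is not excluded here; higher percent means less beta-gal luminescence so fewer parasites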
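System: Mouse NIH/3T3 fibroblasts infected with β-gal-expressing T. cruzi Tulahuen C4 | Quantity: NIH/3T3 cells, 5,000 per well | Reagent: 5000 reporter trypomastigotes per well | Dosing: Compound pinned at 50 nL/well, DMSO | Schedule: 3 h host attachment, then at least 90 h co-culture | Detection: GalScreen luminescence, 60 min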
AI-2 QS modul – modulators of Vibrio harveyi AI-2 quorum sensing system | Vibrio harveyi JMH597 AI-2 luminescence/OD600 ratio, 9 h; stronger effect = lower value; strain lacks LuxN and CqsS sensors; 0 = neutral-control median | activity change, % at 7.5 µM | hit rate 0.4% among 300,000 | AID 2094; in the data active means activity change below about -75%, passing the limit was not always enough;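 further: luminescence divided by OD600 gain over 9 h not by final OD600 alone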
Each line names hits and unclear results; the compound was inactive in the other large screens.

O=C(CO/N=C/c1c(Cl)cccc1Cl)NNC(=O)c1cccc(Cl)c1	none
COc1ccccc1C(=O)C1CCCN(Cc2cn[nH]c2C2CCCCC2)C1 (stereo unspecified)	T cruzi inh 62
COc1ccc(-n2ncc(Cl)c(Cl)c2=O)cc1	T cruzi inh 57 (no result: PP1 counter)
O=C(O)CCC(=O)OCCCc1cc2ccccc2c(=O)o1	none (no result: p-CIP stab down, PP1 counter, T cruzi inh, AI-2 QS modul)
CCCCn1c(Cl)nc2c1c(=O)n(C)c(=O)n2C	none
COc1cccc(-c2cc(C(=O)N3CCN(C(c4ccccc4)c4ccccc4)CC3)no2)c1	T cruzi inh 68.3
Cc1ccc(C)c(NC(=S)NC(NC(=O)OCc2ccccc2)C(Cl)(Cl)Cl)c1 (stereo unspecified)	none
O=C(NC(NC(=S)Nc1c(Cl)cc(Cl)cc1Cl)C(Cl)(Cl)Cl)OCc1ccccc1 (stereo unspecified)	T cruzi inh 74
CC(C)(C)OC(=O)C[C@@H]1C/C=C\C[C@@H](CC(=O)N(CCO)Cc2ccccc2)C(=O)N[C@H](C(C)(C)C)COC1=O	none (no result: p-CIP stab down, PP1 counter, T cruzi inh, AI-2 QS modul)
Cc1ccc(N2CCN(c3ccc(C)cc3)C2c2cccnc2)cc1	T cruzi inh 59
O=C(Nc1cccc(C(F)(F)F)c1)Oc1ccc(Cl)c2cccnc12	T cruzi inh 69 (no result: UBC13 inh)
O=C1c2ccccc2C2=Nc3ccccc3SC(c3ccc(Cl)cc3)C12 (stereo unspecified)	none
Cc1ccc2c(CN3CCN(CCO)CC3)cc(=O)oc2c1C	T cruzi inh 55
O=C(N=Nc1c(O)[nH]c2ccc(Br)cc12)c1cc(-c2cccs2)nc2ccccc12	T cruzi inh 56 (no result: UBC13 inh, PP1 counter)
COc1cc2c(cc1OC)C(c1ccc(C)cc1)NC(=O)C2 (stereo unspecified)	none (no result: PP1 counter)
COC(=O)c1cccc(Nc2cc(C)nc(-c3ccccc3O)n2)c1	UBC13 inh inconclusive, T cruzi inh 58
CC(C)(C)Cc1nnc(NC(=O)CN2C(=O)c3ccccc3C2=O)s1	none
CCOc1cc(/C=N/NC(N)=S)cc(Br)c1OCc1ccccc1C	T cruzi inh 79
N#Cc1cccc2cccc(S(=O)(=O)N3CCOCC3)c12	none (no result: p-CIP stab down, T cruzi inh, AI-2 QS modul)
CC1CN(CCOc2cccc(Oc3ccccc3)c2)CC(C)O1 (stereo unspecified)	none
O=C(CSc1nc(O)cc(=O)n1-c1ccccc1)Nc1ccc2c3c(cccc13)CC2	PP1 counter 16
CC(C)(C)OC(=O)N/N=C\c1ccc([N+](=O)[O-])s1	T cruzi inh 57
CCCCc1nnc(NC(=O)CN2C(=O)c3ccccc3C2=O)s1	AI-2 QS modul -85.7
Cc1noc(C)c1C(=O)OCC(=O)Nc1cccc(S(N)(=O)=O)c1	none
CCN(CC)C(=O)C1CCCN(c2ccc([N+](=O)[O-])cc2/C=N/NC(=O)c2cccc(Br)c2)C1 (stereo unspecified)	PP1 counter 17
Cc1nc2ccccn2c1C(=O)N/N=C/c1ccc([N+](=O)[O-])o1	T cruzi inh 71, AI-2 QS modul inconclusive
CN(C(=O)c1ccc2c(c1)OCO2)C1CCS(=O)(=O)C1 (stereo unspecified)	none (no result: p-CIP stab down)
O=C(CSc1nnc(-c2cccs2)n1-c1cccc(Cl)c1)c1cccc2c1OCCO2	none
O=C(Nc1ccccc1)Nc1ccc(Nc2ccccc2)cc1	none (no result: p-CIP stab down)
CCCN1CCC(N(CCc2ccccc2)Cc2ccccc2)CC1	none
O=S(=O)(Nc1nccs1)c1ccc(Nc2nnc(-c3ccccc3)c3ccccc23)cc1	PP1 counter 16.9
COc1ccc(CN2CCC(N(CCc3ccccc3)Cc3ccccc3)CC2)c(OC)c1	T cruzi inh 60
O=S(=O)(Nc1cccc(-c2ccc(N3CCCCCC3)nn2)c1)c1ccc(C(F)(F)F)cc1	PP1 counter 17
C/C(CC(C)(C)C1CCCCC1)=N\NC(N)=S	T cruzi inh 56
COc1ccccc1NS(=O)(=O)c1ccc(C(=O)NCc2ccco2)cc1	none (no result: p-CIP stab down, PP1 counter, T cruzi inh, AI-2 QS modul)
CCc1cc2c(=O)n(CCC(C)C)c(=S)[nH]c2s1	none
O=[N+]([O-])c1nn(-c2ccccc2)[n+]([O-])c1N1CCN(c2ccccc2F)CC1	T cruzi inh 57
O=[N+]([O-])c1nn(-c2ccc3c(c2)OCCO3)n(O)c1=NCc1ccc(F)cc1	T cruzi inh 61
COC(=O)c1cc(C(=O)c2ccc(C(C)(C)C)cc2)c[nH]1	AI-2 QS modul -85

High-throughput results deposited in PubChem by several laboratories.
